Data: ChEMBL document CHEMBL4145585, “Structures and Activities of Tiahuramides A-C, Cyclic Depsipeptides from a Tahitian Collection of the Marine Cyanobacterium Lyngbya majuscula” (J Nat Prod, 2018)
Values after ≈ are worked out from the molar mass of the structure shown. Active and inactive are the calls of the source. The rule behind the calls is not given here.

Key:
[1] = tested on: Aeromonas salmonicida; assay: Antimicrobial activity against Aeromonas salmonicida subsp. salmonicida CIP 103209T after 24 hrs by broth micro dilution assay; format: functional
Outline: (§1)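 Compounds were in DMSO (at most 5% of total volume) and were incubated with the strain in PB medium in 96-well plates at 37 °C for 24 h with stirring. Growth was read as optical density at 630 nm. Runs were in triplicate and averaged. Wells without growth were plated on rich solid medium to tell bacteriostatic from bactericidal action.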

[2] = tested on: Vibrio anguillarum; assay: Antimicrobial activity against Vibrio anguillarum CIP 63.36T after 24 hrs by broth micro dilution assay; format: functional; outline: as §1
[3] = tested on: SH-SY5Y; assay: Induction of apoptosis in human SH-SY5Y cells at 6 uM after 6 hrs by Annexin V-FITC/PI staining based flow cytometry; format: functional
Outline: (§2)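 SH-SY5Y cells were seeded at 1 × 10^6 per well and treated 6 h at 6 μM. Cells were washed in PBS and stained with annexin V–FITC and propidium iodide for 15 min. 10 000 events were analysed by imaging flow cytometry and classed as viable, apoptotic, late apoptotic or necrotic. Staurosporine (1 μM) was the death control. Data are mean ± SEM of three experiments, with Student's t test.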

[4] = tested on: Micrococcus luteus; assay: Antimicrobial activity against Micrococcus luteus CIP A270 after 24 hrs by broth micro dilution assay; format: functional; settings: CIP A270, 24 h; outline: as §1
[5] = tested on: SH-SY5Y; assay: Induction of apoptosis in human SH-SY5Y cells assessed as necrotic cells at 6 uM after 6 hrs by Annexin V-FITC/PI staining based flow cytometry; format: functional; outline: as §2
[6] = tested on: Paracentrotus lividus; assay: Antiproliferative activity against Paracentrotus lividus eggs assessed as inhibition of first cell division measured 75 mins post fertilization by inverted microscopy; settings: 1.25 h
[7] = tested on: SH-SY5Y; assay: Induction of cell death in human SH-SY5Y cells at 15 uM pretreated with caspase inhibitor ZVAD-FMK for 24 hrs followed by compound addition measured after 6 hrs by MTT assay; format: functional, cell-based
Outline: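 SH-SY5Y cells were seeded as for MTT and preincubated with 40 μM Z-VAD-FMK for 24 h. Compound was then added (5, 10, 15 μM) for 6 h, and viability was read by MTT as % of untreated cells. Staurosporine (0.5 μM) was the apoptosis control. Data are mean ± SEM of three independent experiments in triplicate, with Student's t test.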

[8] = tested on: Escherichia coli; assay: Antimicrobial activity against Escherichia coli CIP 54.8 after 24 hrs by broth micro dilution assay; format: functional; settings: CIP 54.8, 24 h; outline: as §1
[9] = tested on: Shewanella baltica; assay: Antimicrobial activity against Shewanella baltica CIP 105850T after 24 hrs by broth micro dilution assay; format: functional; outline: as §1
[10] = tested on: SH-SY5Y; assay: Cytotoxicity against human SH-SY5Y cells assessed as decrease in cell viability after 24 hrs by MTT assay; format: functional, cell-based
Outline: (§3)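 SH-SY5Y cells were grown in DMEM/F-12 with 10% FBS at 37 °C in 5% CO2. Cells were seeded at 5 × 10^4 per well one day ahead, then treated at 0.001–100 μM for 24 h. MTT at 500 μg/mL was added for 1 h at 37 °C, cells were lysed with 5% SDS, and absorbance was read at 595 nm. The saponin death control was subtracted, and IC50 came from a log(inhibitor)–response fit.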

[11] = tested on: Paracentrotus lividus; assay: Induction of apoptosis in Paracentrotus lividus eggs assessed as DNA localization at nuclear periphery at 5 uM measured 30 mins post fertilization by DAPI staining staining based assay; format: functional, organism-based
Outline: (§4)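 Fertilized P. lividus eggs were treated with 5 μM compound and stained with DAPI to show nuclear DNA at 30 and 60 min post-fertilization. Chromatin state was compared with untreated control eggs.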

[12] = tested on: Paracentrotus lividus; assay: Antiproliferative activity against Paracentrotus lividus eggs assessed as inhibition of first cell division at 4 uM measured 75 mins post fertilization by inverted microscopy relative to control; format: functional; settings: 1.25 h
Outline: (§5)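 Paracentrotus lividus gametes were collected after acetylcholine injection into the coelomic cavity. Fertilized eggs were incubated with compound at 0–30 μM in 96-well microplates. Dividing eggs were scored under an inverted microscope at 75 min post-fertilization, when control eggs had completed first cleavage. The percentage of dividing eggs was recorded.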

[13] = tested on: Paracentrotus lividus; assay: Cell cycle arrest in Paracentrotus lividus eggs assessed as dispersion of condensed DNA in nucleus at 5 uM measured 60 mins post fertilization by DAPI staining staining based assay; format: functional, organism-based; outline: as §4
[14] = tested on: Paracentrotus lividus; assay: Induction of apoptosis in Paracentrotus lividus eggs assessed as DNA condensation at 5 uM measured 30 mins post fertilization by DAPI staining staining based assay; format: functional, organism-based; outline: as §4
[15] = tested on: Paracentrotus lividus; assay: Antiproliferative activity against Paracentrotus lividus eggs assessed as cells divided with formation of extracellular cytoplasmic granules at 5 uM measured 80 mins post fertilization by reversed optical microscopy; format: functional
Outline: (§6)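 P. lividus fertilized eggs were kept with 5 μM compound, with controls in seawater containing 1% MeOH. Morphology was scored under a reversed optical microscope (20×) at 80 min, 120 min and 18 h post-fertilization. The percentage of each typical phenotype was recorded.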

[16] = tested on: Paracentrotus lividus; assay: Antiproliferative activity against Paracentrotus lividus eggs assessed as inhibition of first cell division at 2 uM measured 75 mins post fertilization by inverted microscopy relative to control; format: functional; settings: 1.25 h; outline: as §5
[17] = tested on: Paracentrotus lividus; assay: Induction of morphological changes in Paracentrotus lividus eggs assessed as granulations of plasmic membrane at 5 uM measured 80 to 120 mins post fertilization by reversed optical microscopy; format: functional, organism-based; outline: as §6
[18] = tested on: Paracentrotus lividus; assay: Induction of morphological changes in Paracentrotus lividus eggs assessed as membrane blebbing at 5 uM measured 80 to 120 mins post fertilization by reversed optical microscopy; format: functional, organism-based; outline: as §6
[19] = tested on: Paracentrotus lividus; assay: Antiproliferative activity against Paracentrotus lividus eggs assessed as inhibition of cell division at 5 uM measured 80 mins post fertilization by reversed optical microscopy; format: functional, organism-based; outline: as §6
[20] = tested on: Paracentrotus lividus; assay: Induction of DNA fragmentation in Paracentrotus lividus eggs at 5 uM measured 60 mins post fertilization by TUNEL based fluorescence assay; format: functional, organism-based
Outline: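 P. lividus eggs were treated with 5 μM compound. Before first division (60 min post-fertilization), fluorescent TUNEL labelling of 3′-OH DNA ends was done. DNase-treated eggs served as positive control and untreated eggs as negative control.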

[21] = tested on: Paracentrotus lividus; assay: Inhibition of cell division in Paracentrotus lividus eggs assessed as reduction in reaching mesenchymal blastula stage at 5 uM measured 18 hrs post fertilization by reversed optical microscopy; format: functional, organism-based; outline: as §6
[22] = tested on: SH-SY5Y; assay: Cytotoxicity against human SH-SY5Y cells assessed as decrease in cell viability at 0.001 to 100 uM after 24 hrs by MTT assay; format: functional, cell-based; outline: as §3
[23] = tested on: SH-SY5Y; assay: Induction of apoptosis in human SH-SY5Y cells at 1 uM after 6 hrs by Annexin V-FITC/PI staining based flow cytometry; format: functional, cell-based
Outline: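 SH-SY5Y cells in DMEM/F-12 with 10% FBS at 37 °C, 5% CO2, seeded at 1 × 10^6 cells per well and exposed 6 h. They were then washed in PBS, stained 15 min with annexin V–FITC plus propidium iodide in binding buffer, and 10 000 events were read by imaging flow cytometry. Cells were classed as viable, apoptotic, late apoptotic or necrotic. Three independent experiments; mean ± SEM; Student's t test vs untreated cells.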

| MIC [1] [µM] | MIC [2] [µM] | MIC [4] [µM] | MIC [8] [µM] | MIC [9] [µM] | SMILES | IC50 [6] [µM] | IC50 [10] [µM] | further results |
| --- | --- | --- | --- | --- | --- | --- | --- | --- |
| 6.7 to 7 (≈ 4.96 to 5.19 µg/mL) | 7 to 7.4 (≈ 5.19 to 5.48 µg/mL) | 17 (≈ 12.6 µg/mL) | 14 (≈ 10.4 µg/mL) | 16 (≈ 11.9 µg/mL) | CCCCC[C@H]1OC(=O)[C@H]([C@@H](C)CC)N(C)C(=O)[C@@H]2CCCN2C(=O)[C@H](Cc2ccccc2)OC(=O)[C@H](C(C)C)N(C)C(=O)[C@H](C(C)C)NC(=O)[C@H]1C | 7 | 6 | Activity [3]: 7.9%; Activity [5]: 36%; Activity [7]: Active |
| 9.4 (≈ 6.95 µg/mL) | 8.5 (≈ 6.28 µg/mL) | 29 (≈ 21.4 µg/mL) | 12 (≈ 8.87 µg/mL) | 22 (≈ 16.3 µg/mL) | C=CCCC[C@H]1OC(=O)[C@H]([C@@H](C)CC)N(C)C(=O)[C@@H]2CCCN2C(=O)[C@H](Cc2ccccc2)OC(=O)[C@H](C(C)C)N(C)C(=O)[C@H](C(C)C)NC(=O)[C@H]1C | 3.9 | 14 | Activity [11]: Active; inhibition at 4 µM [12]: 60%; Activity [13]: Active; Activity [14]: Active; Activity [15]: 8%; inhibition at 2 µM [16]: 10%; Activity [17]: Active; Activity [18]: Active; inhibition [19]: Active; Activity [20]: Active; inhibition [21]: Active |
| 27 (≈ 19.9 µg/mL) | 33 (≈ 24.3 µg/mL) | 47 (≈ 34.6 µg/mL) | 35 (≈ 25.8 µg/mL) | > 50 | C#CCCC[C@H]1OC(=O)[C@H]([C@@H](C)CC)N(C)C(=O)[C@@H]2CCCN2C(=O)[C@H](Cc2ccccc2)OC(=O)[C@H](C(C)C)N(C)C(=O)[C@H](C(C)C)NC(=O)[C@H]1C | 11 | – | Activity [22]: inactive |
| – | – | – | – | – | CN[C@@H]1C[C@H]2O[C@@](C)([C@@H]1OC)n1c3ccccc3c3c4c(c5c6ccccc6n2c5c31)C(=O)NC4 | – | – | Activity [23]: Active |
